Measured values as given in ChEMBL document CHEMBL4665741, “Synthesis and biological evaluation of thiazole derivatives on basic defects underlying cystic fibrosis” (Bioorg Med Chem Lett, 2020).
pEC50: −log10 of the molar value. Active and inactive are the calls of the source. The calls are words filed in the database; no cut-off is given here.

Key:
Assay type in all cases: cell-based
[1] = tested on: Cystic fibrosis transmembrane conductance regulator (Homo sapiens), P13569 [F508del]; experiment: Corrector activity at CFTR F508del mutant (unknown origin) expressed in forskolin/VX-770-stimulated human CFBE41o- cells co-expressing HS-YFP assessed as increase in iodide influx measuring HS-YFP quenching at 2 to 10 uM incubated for 24 hrs by fluorescent method; settings: dose microM 2-10, time 24.0 hrs
Cystic fibrosis transmembrane conductance regulator (Homo sapiens), P13569 [F508del], sequence (P13569 as listed by the source): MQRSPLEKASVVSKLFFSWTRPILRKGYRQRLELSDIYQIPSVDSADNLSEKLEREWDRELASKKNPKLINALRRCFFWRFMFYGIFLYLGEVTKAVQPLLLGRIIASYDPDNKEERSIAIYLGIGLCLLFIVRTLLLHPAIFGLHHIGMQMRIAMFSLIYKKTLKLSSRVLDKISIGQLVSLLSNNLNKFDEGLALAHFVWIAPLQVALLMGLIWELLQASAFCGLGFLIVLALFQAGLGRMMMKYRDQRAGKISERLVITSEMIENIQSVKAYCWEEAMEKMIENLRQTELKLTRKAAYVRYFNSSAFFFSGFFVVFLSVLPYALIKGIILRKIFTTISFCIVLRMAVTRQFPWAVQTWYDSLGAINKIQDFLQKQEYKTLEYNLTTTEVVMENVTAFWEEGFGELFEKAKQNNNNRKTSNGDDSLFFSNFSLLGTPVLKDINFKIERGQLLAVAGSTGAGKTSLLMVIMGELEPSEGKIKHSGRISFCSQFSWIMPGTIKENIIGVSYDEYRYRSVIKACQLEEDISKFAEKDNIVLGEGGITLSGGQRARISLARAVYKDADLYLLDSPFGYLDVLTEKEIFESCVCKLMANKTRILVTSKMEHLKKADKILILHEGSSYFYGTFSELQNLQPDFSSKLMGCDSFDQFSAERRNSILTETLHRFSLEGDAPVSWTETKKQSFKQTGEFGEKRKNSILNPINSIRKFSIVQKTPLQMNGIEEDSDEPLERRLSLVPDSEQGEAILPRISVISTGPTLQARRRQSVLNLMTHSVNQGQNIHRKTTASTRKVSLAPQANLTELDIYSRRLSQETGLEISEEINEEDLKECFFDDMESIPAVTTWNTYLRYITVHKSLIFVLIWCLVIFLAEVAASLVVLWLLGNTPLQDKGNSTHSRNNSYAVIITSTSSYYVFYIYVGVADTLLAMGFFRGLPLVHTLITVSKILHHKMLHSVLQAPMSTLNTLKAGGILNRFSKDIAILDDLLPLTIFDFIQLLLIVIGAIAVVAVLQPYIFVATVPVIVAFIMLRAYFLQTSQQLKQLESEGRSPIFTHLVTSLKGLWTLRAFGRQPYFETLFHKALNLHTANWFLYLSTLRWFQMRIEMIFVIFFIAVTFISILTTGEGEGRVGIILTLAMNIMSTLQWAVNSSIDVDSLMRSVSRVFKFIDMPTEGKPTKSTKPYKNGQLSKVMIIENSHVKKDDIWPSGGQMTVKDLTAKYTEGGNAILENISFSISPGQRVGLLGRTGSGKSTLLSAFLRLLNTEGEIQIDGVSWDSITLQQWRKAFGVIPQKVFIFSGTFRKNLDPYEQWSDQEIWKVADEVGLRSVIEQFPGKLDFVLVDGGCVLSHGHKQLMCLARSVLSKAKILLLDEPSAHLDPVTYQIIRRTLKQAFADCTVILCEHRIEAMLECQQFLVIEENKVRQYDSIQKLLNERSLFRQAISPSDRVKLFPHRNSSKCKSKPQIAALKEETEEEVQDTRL
Procedure, shortened: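 CFBE41o- bronchial epithelial cells stably expressing F508del-CFTR and halide-sensitive YFP, incubated 24 h with compound at 2 and 10 μM, vehicle (DMSO), or VX-809 (1 μM) as positive control. F508del-CFTR activity at the plasma membrane was then read as the rate of HS-YFP quenching caused by iodide influx.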

[2] = tested on: Cystic fibrosis transmembrane conductance regulator (Homo sapiens), P13569 [F508del]; experiment: Potentiation of CFTR F508del mutant (unknown origin) expressed in human CFBE41o- cells co-expressing HS-YFP assessed as increase in halide influx measuring HS-YFP quenching measured after acute treatment at 2 to 20 uM for 20 mins in presence of forskolin by fluorescent method; settings: filed as opener, dose microM 2-20, time 20.0 min
Procedure, shortened: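 CFBE41o- cells stably co-expressing F508del-CFTR and HS-YFP were held 24 h at 32°C to rescue mutant trafficking. Cells were then acutely treated with compound (2 and 20 μM) plus forskolin (20 μM). Controls were forskolin alone and forskolin plus VX-770 (1 μM). Halide influx was read as the HS-YFP quenching rate.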

[3] = tested on: Cystic fibrosis transmembrane conductance regulator (Homo sapiens), P13569 [F508del]; experiment: Potentiation of CFTR F508 deletion mutant (unknown origin) expressed in CFBE41o- cells coexpressing HS-YFP assessed as increase in halide influx measuring HS-YFP quenching measured after acute treatment at 0.08 to 50 uM after 24 hrs in presence of forskolin by fluorescent method; settings: filed as opener, dose microM 0.08-50, time 24.0 hrs
Procedure, shortened: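 Concentration-response on CFBE41o- cells co-expressing F508del-CFTR and HS-YFP, pre-incubated 24 h at 32°C to rescue maturation. Compound was added acutely over 80 nM–50 μM with forskolin. Controls were forskolin alone and VX-770 (1 μM). Activity was measured by HS-YFP quenching from halide influx.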

[4] = tested on: Cystic fibrosis transmembrane conductance regulator (Homo sapiens), P13569 [F508del]; experiment: Potentiation of CFTR F508 deletion mutant (unknown origin) expressed in CFBE41o- cells coexpressing HS-YFP assessed as increase in halide influx measuring HS-YFP quenching measured after acute treatment at 10 uM after 24 hrs in presence of forskolin and CFTR inhibitor-172 by fluorescent method
[5] = biological target: Cystic fibrosis transmembrane conductance regulator (Homo sapiens, UniProt P13569, F508DEL); experiment: (§1) Potentiation of CFTR F508 deletion mutant (unknown origin) expressed in CFBE41o- cells coexpressing HS-YFP assessed as increase in iodide influx measuring HS-YFP quenching incubated for 20 mins in presence of forskolin by fluorescent method
Cystic fibrosis transmembrane conductance regulator, sequence (P13569 as listed by the source): as above

[6] = tested on: Cystic fibrosis transmembrane conductance regulator (Homo sapiens), P13569 [F508del]; experiment: as §1; settings: filed as opener
[7] = tested on: Cystic fibrosis transmembrane conductance regulator (Homo sapiens), P13569 [F508del]; experiment: Potentiation of CFTR F508 deletion mutant (unknown origin) expressed in CFBE41o- cells coexpressing HS-YFP assessed as increase in halide influx measuring HS-YFP quenching measured after acute treatment at 1 uM after 24 hrs in presence of forskolin and CFTR inhibitor-172 by fluorescent method

Row | Compound | Activity [1] | other results
1 | CCOC(=O)Cc1csc(N(CC)C(=O)c2cc(OC)c(OC)c(OC)c2)n1 | inactive | –
2 | CCOC(=O)Cc1csc(NC(=O)c2cc(OC)c(OC)c(OC)c2)n1 | inactive | –
3 | O=C(O)Cc1csc(NC(=O)c2ccccc2)n1 | inactive | –
4 | COc1cc(C(=O)Nc2nc(CC(=O)O)cs2)cc(OC)c1OC | inactive | –
5 | CCOC(=O)Cc1csc(N(CC)C(=O)c2ccc(Cl)cc2)n1 | inactive | Activity [2]: Active; Activity [3]: Active; Activity [4]: inactive; pEC50 [5]: 5.74; Emax [6]: 1.8
6 | CC(C)(C)c1cc(C(C)(C)C)c(NC(=O)c2c[nH]c3ccccc3c2=O)cc1O | – | Activity [7]: inactive
7 | CCN(C(=O)c1ccc(I)cc1)c1nc(CC(=O)O)cs1 | inactive | –
8 | CCN(C(=O)c1ccc(Cl)cc1)c1nc(CC(=O)O)cs1 | inactive | –
9 | CCOC(=O)Cc1csc(NC(=O)c2ccccc2)n1 | inactive | –
10 | CCN(C(=O)c1cc(OC)c(OC)c(OC)c1)c1nc(CC(=O)O)cs1 | inactive | –
11 | CCOC(=O)Cc1csc(NC(=O)c2ccc(Cl)cc2)n1 | inactive | –
12 | CCN(C(=O)c1ccccc1)c1nc(CC(=O)O)cs1 | inactive | –
13 | CCOC(=O)Cc1csc(NC(=O)c2ccc(I)cc2)n1 | inactive | –
14 | CCOC(=O)Cc1csc(N(CC)C(=O)c2ccccc2)n1 | inactive | –
15 | O=C(O)Cc1csc(NC(=O)c2ccc(Cl)cc2)n1 | inactive | –
16 | O=C(O)Cc1csc(NC(=O)c2ccc(I)cc2)n1 | inactive | –
17 | CCOC(=O)Cc1csc(N(CC)C(=O)c2ccc(I)cc2)n1 | inactive | Activity [2]: Active; Activity [3]: Active; Activity [4]: inactive; pEC50 [5]: 5.49; Emax [6]: 1.9
